STAT1 blocker: STAT1 signaling inhibitors, primary screen, cell-based, HTS, luciferase reporter. NIH 3T3 STAT1-luciferase reporter, IFN-gamma, luminescence. inhibition, % at 5.5 µM. actives 0.35% (n = 200,000);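 active = inhibition above a set limit, the mean inhibition across all tested compounds plus 3 SD, cut at about 34% in these data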
STAT3 act-1: IL-6 driven STAT3 reporter potentiators, primary screen, U3A cells, luciferase, luminescence, MLSCN library; IL-6 STAT3-luciferase reporter; 100% = signal with IL-6 EC80 alone; activation (% of control), % at 5.6 µM; actives 0.91% (n = 190,000); AID 871, 2007;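 active = activation above the screen-wide mean of compound activation plus 3 SD, cut at about 130% in these data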
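Material: STAT1-lacking human U3A cells, STAT3 luciferase reporter | Benchmarks: IL-6-only wells as 100% reference | Probe or stimulus: IL-6 (33 ng/mL) | Timing: Compound 1 h, then IL-6 6 h at 37 °C | Detection: Luminescence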
STAT3 blocker: IL-6 driven STAT3 reporter inhibitors, primary screen, U3A cells, luciferase, luminescence, MLSCN library. IL-6 STAT3-luciferase reporter; host cell line lacks STAT1. inhibition, % at 5.5 µM. actives 0.89% (n = 190,000). AID 862, 2007;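 active = inhibition above the mean inhibition across all screened compounds plus 3 SD, cut at about 44% in these data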
PPC-1+TRAIL kill: compounds killing PPC-1 cancer cells with TRAIL present, primary screen, TRAIL potentiator project, ATPLite luminescence, uHTS. actives 0.41% (n = 220,000). AID 1443, 2008. PPC-1 cells + TRAIL, ATPLite viability luminescence. cell killing (% activity), % at 4 µM or 5 µM;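 active = cell killing above 50% in the first pass at 4 µM, then a duplicate retest at 5 µM averaging 50% or more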
C8 TRAIL sens: viability loss with TRAIL in NB7+C8 cells, primary screen, TRAIL sensitizer project, cell-based, ATPlite luminescence. AID 624354, 2012. actives 1% (n = 360,000). inhibition (viability loss, TRAIL sensitization), % at 10 µM;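 active = compounds causing at least 50% loss of cell viability in the single-dose screen, relative to plate controls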
STAT3 act-2: STAT3 reporter potentiators, retest of hits, confirmation, U3A cells, luciferase, luminescence. shares compounds with STAT3 act-1. IL-6 potentiation; U3A cells lack STAT1; 100 means same as IL-6 alone. potentiation (% of control), % at 5.7 µM. actives 64% (n = 1,200). AID 1267, 2008;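 active = percent activation of the STAT3 luciferase reporter above a set limit taken from the earlier primary screen, cut at about 130% in these data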
NFkB act STAT3ct: NF-kB reporter activators in human cells, counter-screen for STAT3 activator project; shares compounds with STAT3 act-1; NF-kappaB reporter activation; activation (% of control), % at 5.7 µM; actives 11% (n = 1,200); in the data active = activation above about 120%;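 also: reporter induced by TNF-alpha stimulation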
STAT1 act: STAT1 reporter activators, IFN-gamma induced, counter-screen for STAT3 activator project, cell-based, NIH 3T3, luciferase luminescence; NIH 3T3 STAT1-luciferase reporter; actives 13% (n = 1,200); shares compounds with STAT3 act-1; activation (% of control), % at 5.7 µM;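 active = activation above the solvent-only control well mean plus 3 SD, set per screening run, cut at about 120% in these data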
Each line names hits and unclear results; the compound was inactive in the other large screens (follow-up assays come after a bar, where shown). Sampled rows, rich in hits. Any-hit rate of the full collection: about 1.8%.

COC(=O)C1OC1c1cc([N+](=O)[O-])ccc1OC (stereo not given)	none (no result: STAT1 blocker, STAT3 act-1, STAT3 blocker, PPC-1+TRAIL kill)
CN(C)S(=O)(=O)N1CCN(S(=O)(=O)c2ccc(F)cc2)CC1	none
COc1ccc([N+](=O)[O-])cc1C1NN=C(c2ccccc2O)S1 (stereo not given)	STAT3 act-1 150.9 | STAT3 act-2 142.1 | NFkB act STAT3ct inactive | STAT1 act inactive
O=C(CCCCCCCC(=O)N1CCCCCC1)N1CCCCCC1	none (no result: STAT1 blocker, STAT3 act-1, STAT3 blocker, PPC-1+TRAIL kill)
COc1ccc(NC(=O)COC(=O)C2CC(=O)N(CCc3ccc(OC)c(OC)c3)C2)cc1Cl (stereo not given)	none (no result: STAT1 blocker, STAT3 act-1, STAT3 blocker, PPC-1+TRAIL kill)
C/C(=N\Nc1ccc(Cl)cc1)c1ccccn1	STAT3 act-1 139 | STAT3 act-2 140 | NFkB act STAT3ct 123 | STAT1 act 148
NC(=Nc1c([N+](=O)[O-])cnc2ccccc12)N1CCOCC1	none (no result: STAT1 blocker, STAT3 act-1, STAT3 blocker, PPC-1+TRAIL kill)
COc1cc2c(cc1NC(=O)C(C)OC(=O)c1ccc(S(=O)(=O)Nc3ccccc3Cl)cc1)oc1ccccc12 (stereo not given)	STAT3 act-1 140.9 | STAT3 act-2 inactive | NFkB act STAT3ct inactive | STAT1 act inactive
O=C(O)c1ccc(NC2=C/C(=N/S(=O)(=O)c3ccccc3)c3ccccc3C2=O)cc1	STAT3 act-1 155 | STAT3 act-2 inactive | NFkB act STAT3ct inactive | STAT1 act inactive
Cc1ccc(C(=O)NCC(=O)Nc2ccc(S(=O)(=O)Nc3cc(C)nc(C)n3)cc2)cc1	none (no result: STAT1 blocker, STAT3 act-1, STAT3 blocker, PPC-1+TRAIL kill)
Cc1ccc(-n2c(SCC(=O)c3c(N)n(C4CC4)c(=O)[nH]c3=O)nnc2N2CCOCC2)cc1	none (no result: STAT1 blocker, STAT3 act-1, STAT3 blocker, PPC-1+TRAIL kill)
O=C1C2C3C=CC(C3)C2C(=O)N1CNc1ccccn1 (stereo not given)	STAT3 act-1 139.6 | STAT3 act-2 inactive | NFkB act STAT3ct inactive | STAT1 act inactive
COc1ccc(C2c3[nH]c4ccccc4c3CCN2CCCn2cccn2)c(C)c1C (stereo not given)	STAT3 act-1 162.6 | STAT3 act-2 162.6 | NFkB act STAT3ct inactive | STAT1 act inactive
O=S1(=O)CC(N2CC=CC2)CN1Cc1cn(Cc2ccc(F)cc2)nn1 (stereo not given)	none (no result: STAT1 blocker, STAT3 act-1, STAT3 blocker, PPC-1+TRAIL kill)
CC(=O)Nc1sc(N/N=C\c2ccccc2)nc1-c1cccs1	STAT3 act-1 139.7 | STAT3 act-2 177.2 | NFkB act STAT3ct inactive | STAT1 act inactive
CCn1cc(C(=O)N2CCc3ccccc32)c(=O)c2cc(S(=O)(=O)N3CCOCC3)ccc21	STAT3 act-1 145.9 | STAT3 act-2 inactive | NFkB act STAT3ct inactive | STAT1 act inactive
COC(=O)c1sccc1NC(=S)OC	none (no result: STAT1 blocker, STAT3 act-1, STAT3 blocker)
Oc1ccc(N2CCN(c3ncnc4sc(-c5ccccc5)cc34)CC2)cc1	STAT3 act-1 159.1 | STAT3 act-2 inactive | NFkB act STAT3ct inactive | STAT1 act inactive
COc1cc2c(cc1NC(=O)c1ccncc1)oc1ccccc12	STAT3 act-1 154.8 | STAT3 act-2 136.6 | NFkB act STAT3ct inactive | STAT1 act inactive
Cc1ccc(Nc2ccccc2)cc1	none
CCN(CC)S(=O)(=O)c1cccc(-c2nnc(SCCCC(=O)c3ccccc3)o2)c1	none
CC(CCc1ccccc1)NC(=O)c1ccccc1 (stereo not given)	none
O=C1c2ccccc2C(=O)N1OCc1ccccc1	STAT3 act-1 136.8 | STAT3 act-2 inactive | NFkB act STAT3ct inactive | STAT1 act inactive
O=C1c2ccccc2C(=O)N1CCC1=CCCCC1	STAT3 act-1 141.5 | STAT3 act-2 inactive | NFkB act STAT3ct 122.4 | STAT1 act 131.5
O=C(Nc1cccc(/C=C/c2ccccn2)c1)c1cc(Cl)ccn1	none (no result: STAT1 blocker, STAT3 act-1, STAT3 blocker, PPC-1+TRAIL kill)
CCOC1=C2CN(S(=O)(=O)c3ccc(C)cc3)C(c3ccc(CC)cc3)CC2n2c(=O)n(-c3ccccc3)c(=O)n2C1 (stereo not given)	none (no result: STAT1 blocker, STAT3 act-1, STAT3 blocker, PPC-1+TRAIL kill)
COc1cccc(/C=N/NC(=O)C[n+]2ccccc2)c1O	none
Cc1[nH]c2ccccc2c1C1(O)C(=O)N(C(C)C)c2ccccc21 (stereo not given)	STAT3 act-1 137 | STAT3 act-2 inactive | NFkB act STAT3ct inactive | STAT1 act inactive
O=C(COC(=O)CNS(=O)(=O)c1ccc(Cl)cc1)NC1CCCCC1	none (no result: STAT1 blocker, STAT3 act-1, STAT3 blocker, PPC-1+TRAIL kill)
Cc1[nH]c2ccccc2c1/C=N/Nc1ccc(F)cc1F	STAT3 act-1 154.8 (no result: C8 TRAIL sens) | STAT3 act-2 142.0 | NFkB act STAT3ct inactive | STAT1 act 121.1
O=C(CN1CCC2(CC1)OCCO2)c1c[nH]c2ccccc12	STAT3 act-1 148 (no result: C8 TRAIL sens) | STAT3 act-2 inactive | NFkB act STAT3ct inactive | STAT1 act inactive
CC(C)C[C@H]1CN(CCCC[C@@H]2CNC(=O)C(=O)N2CC2CCCCC2)C(=O)C(=O)N1CCC1CCCCC1	none (no result: STAT1 blocker, STAT3 act-1, STAT3 blocker, PPC-1+TRAIL kill)
Oc1[nH]c2ccccc2c1/C=N/N1CCCCC1	STAT3 act-1 145 | STAT3 act-2 inactive | NFkB act STAT3ct inactive | STAT1 act inactive
Cc1ccc(-c2nc(CN3CCCC(C(=O)N4CCOCC4)C3)c(C)o2)cc1 (stereo not given)	none (no result: STAT1 blocker, STAT3 act-1, STAT3 blocker, PPC-1+TRAIL kill)
CCc1cccc(C)c1Nc1nc2ccccc2n2cnnc12	none (no result: STAT1 blocker, STAT3 act-1, STAT3 blocker, PPC-1+TRAIL kill)
Cc1ccc(C(=O)Nc2cc(Cl)ccc2OC(=O)c2ccc(C)cc2)cc1	STAT3 act-1 140 (no result: C8 TRAIL sens) | STAT3 act-2 inactive | NFkB act STAT3ct inactive | STAT1 act inactive
CN(CCc1ccccc1)c1cc2c(c3c1ccn3C)C1CCC2C1 (stereo not given)	none (no result: STAT1 blocker, STAT3 act-1, STAT3 blocker, PPC-1+TRAIL kill)
COC(=O)c1sccc1NC(=O)c1ccc(C)s1	STAT3 act-1 158 | STAT3 act-2 inactive | NFkB act STAT3ct inactive | STAT1 act inactive
O=C(O)c1cc(-c2ccc3c(c2)OCCO3)n[nH]1	none
O=C(c1cnccn1)N1CCc2c([nH]c3ccccc23)C1c1cccc(Cl)c1 (stereo not given)	none
CCC(C)NC(=O)C(NS(=O)(=O)c1cccc2nsnc12)c1ccccc1 (stereo not given)	STAT3 act-1 138.7 | STAT3 act-2 inactive | NFkB act STAT3ct inactive | STAT1 act inactive

Bioassay records as filed in PubChem.
